Data published in ChEMBL document CHEMBL4373711, “Development of 3,5-Dinitrophenyl-Containing 1,2,4-Triazoles and Their Trifluoromethyl Analogues as Highly Efficient Antitubercular Agents Inhibiting Decaprenylphosphoryl-β-d-ribofuranose 2'-Oxidase” (J Med Chem, 2019).
Values after ≈ are worked out from the molar mass of the structure shown. Active and inactive are the calls of the source. The calls are words filed in the database; no cut-off is given here.

Tests used:
Mycobacterium kansasii [1] = experiment: Antimycobacterial activity against Mycobacterium kansasii 6509/96 after 21 days; format: functional; details: 6509/96, 504 h
Procedure, shortened: (§1)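 Microdilution in Šula's semisynthetic medium; compounds in DMSO at 32–0.03 µM. Inoculum from 1.0 McFarland suspension diluted 10-4. […] Isoniazid and rifampicin as reference drugs.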

[2] = test system: Mycobacterium tuberculosis; experiment: Antimycobacterial activity against Mycobacterium tuberculosis H37Rv CNCTC My 331/88 after 14 days; format: functional; details: H37Rv CNCTC My 331/88, 336 h
Procedure, shortened: (§2)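 M. tuberculosis strains (H37Rv and clinical MDR/XDR isolates) tested by microdilution in Šula's semisynthetic medium. Compounds were dissolved in DMSO and tested at 32 to 0.03 µM in twofold steps. Inoculum was a 1.0 McFarland suspension diluted 10-3. Plates were incubated at 37 °C and read at 14 and 21 days.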

HepG2 = experiment: Cytotoxicity against human HepG2 cells assessed as reduction in cell viability after 48 hrs by CellTiter 96 aqueous one solution assay; format: cell-based; details: HepG2, 48 h
Candida tropicalis = experiment: Antifungal activity against Candida tropicalis ATCC 750 CCM 8264 at highest concentration measured after 24 to 48 hrs by alamar blue dye based broth microdilution assay; format: functional, organism-based
Staphylococcus aureus = experiment: Antibacterial activity against methicillin-resistant Staphylococcus aureus subsp. aureus ATCC 43300 CCM 4750 at highest concentration measured after 24 to 48 hrs by alamar blue dye based broth microdilution assay; format: functional, organism-based
A-431 = experiment: Cytotoxicity against human A431 cells assessed as reduction in cell viability after 48 hrs by CellTiter 96 aqueous one solution assay; format: cell-based; details: A-431, 48 h
[3] = Cytotoxicity against human HepG2 cells assessed as cell viability at 30 uM after 48 hrs by CellTiter 96 aqueous one solution assay relative to control; format: cell-based; details: read-out: Activity
Procedure, shortened: (§3)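 HepG2 (DMEM, 10% FBS, 1 mM pyruvate) or A431 (DMEM, 10% FBS) seeded 10,000 cells/well, 24 h at 37 °C, 5% CO2, then 30 µM compound for 48 h. MTS reagent 60 min, absorbance 490 nm, background subtracted; 0.1% DMSO vehicle = 100%, 10% SDS = 0% viability.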

[4] = test system: Mycobacterium tuberculosis; experiment: Antimycobacterial activity against XDR Mycobacterium tuberculosis Praha 131 after 14 days; format: functional; details: Praha 131, 336 h; procedure, shortened: as §2
[5] = target: T1, Decaprenylphosphoryl-beta-D-ribose oxidase (Mycobacterium tuberculosis (strain ATCC 25618 / H37Rv)) (UniProt P9WJF1); experiment: Inhibition of DprE1 in Mycobacterium tuberculosis H37Rv assessed as accumulation of trehalose monomycolates at 10 times MIC measured after 24 hrs in presence of [14C]-acetate by TLC-based autoradiography
T1 sequence (whole entry): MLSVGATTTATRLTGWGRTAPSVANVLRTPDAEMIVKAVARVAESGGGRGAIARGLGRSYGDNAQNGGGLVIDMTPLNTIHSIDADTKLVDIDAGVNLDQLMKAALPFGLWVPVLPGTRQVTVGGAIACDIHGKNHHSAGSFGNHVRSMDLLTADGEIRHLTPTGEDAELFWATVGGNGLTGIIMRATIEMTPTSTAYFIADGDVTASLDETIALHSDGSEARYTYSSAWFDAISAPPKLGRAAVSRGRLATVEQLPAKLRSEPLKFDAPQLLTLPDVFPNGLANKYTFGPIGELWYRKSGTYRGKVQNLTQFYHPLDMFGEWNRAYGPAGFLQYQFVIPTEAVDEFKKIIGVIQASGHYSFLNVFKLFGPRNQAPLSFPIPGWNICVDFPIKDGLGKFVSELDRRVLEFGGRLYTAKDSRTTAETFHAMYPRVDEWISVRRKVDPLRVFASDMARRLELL
Procedure, shortened: (§4)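 M. tuberculosis H37Rv cultures were exposed to compound at final 10× or 100× MIC, or to DMSO, together with [14C]-acetate at 1 µCi/ml final. After 24 h, lipids were extracted in CHCl3/CH3OH (2:1) for 2 h at 65 °C and given two Folch washes. Extracts were run on TLC in CHCl3/CH3OH/H2O (20:4:0.5), then autoradiographed for 7 days at -80 °C.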

[6] = test system: Staphylococcus epidermidis; experiment: Antibacterial activity against Staphylococcus epidermidis at highest concentration measured after 24 to 48 hrs by alamar blue dye based broth microdilution assay; format: functional, organism-based
Candida albicans = experiment: Antifungal activity against Candida albicans ATCC 24433 CCM 8320 at highest concentration measured after 24 to 48 hrs by alamar blue dye based broth microdilution assay; format: functional, organism-based
Enterococcus faecalis = experiment: Antibacterial activity against Enterococcus faecalis ATCC 29212 CCM 4224 at highest concentration measured after 24 to 48 hrs by alamar blue dye based broth microdilution assay; format: functional, organism-based
Pseudomonas aeruginosa = experiment: Antibacterial activity against Pseudomonas aeruginosa ATCC 27853 CCM 3955 at highest concentration measured after 24 to 48 hrs by alamar blue dye based broth microdilution assay; format: functional, organism-based
Candida parapsilosis = experiment: Antifungal activity against Candida parapsilosis ATCC 22019 CCM 8260 at highest concentration measured after 24 to 48 hrs by alamar blue dye based broth microdilution assay; format: functional, organism-based
Mycobacterium kansasii [7] = experiment: Antimycobacterial activity against Mycobacterium kansasii 6509/96 after 14 days; format: functional; details: 6509/96, 336 h; procedure, shortened: as §1
[8] = Cytotoxicity against human A431 cells assessed as cell viability at 30 uM after 48 hrs by CellTiter 96 aqueous one solution assay relative to control; format: cell-based, A-431; details: read-out: Activity; procedure, shortened: as §3
Mycobacterium kansasii [9] = experiment: Antimycobacterial activity against Mycobacterium kansasii 6509/96 after 7 days; format: functional; details: 6509/96, 168 h; procedure, shortened: as §1
[10] = target: T1, Decaprenylphosphoryl-beta-D-ribose oxidase (Mycobacterium tuberculosis (strain ATCC 25618 / H37Rv)); experiment: Inhibition of DprE1 in Mycobacterium tuberculosis H37Rv assessed as accumulation of trehalose dimycolates at 100 times MIC measured after 24 hrs in presence of [14C]-acetate by TLC-based autoradiography; procedure, shortened: as §4
[11] = target: T1, Decaprenylphosphoryl-beta-D-ribose oxidase (Mycobacterium tuberculosis (strain ATCC 25618 / H37Rv)); experiment: Inhibition of DprE1 in Mycobacterium tuberculosis H37Rv assessed as accumulation of trehalose monomycolates at 100 times MIC measured after 24 hrs in presence of [14C]-acetate by TLC-based autoradiography; procedure, shortened: as §4
[12] = Selectivity index, ratio of IC50 for human HepG2 cells to MIC>99 for antimycobacterial activity against XDR Mycobacterium tuberculosis Praha 131 after 14 days; format: toxicity; details: read-out: Selectivity Index
Procedure, shortened: (§5)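 SI from HepG2 IC50 and M. tuberculosis MIC. HepG2 cells: DMEM + 10% FBS + 1 mM pyruvate, 10,000/well, 48 h treatment, 0.1% DMSO and 10% SDS controls, MTS absorbance at 490 nm.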

[13] = Selectivity index, ratio of IC50 for human A431 cells to MIC>99 for antimycobacterial activity against Mycobacterium kansasii CNCTC My 235/80 after 14 days; format: toxicity; details: read-out: Selectivity Index
[14] = Selectivity index, ratio of IC50 for human HepG2 cells to MIC>99 for antimycobacterial activity against XDR Mycobacterium tuberculosis Praha 131 after 21 days; format: toxicity; details: read-out: Selectivity Index; procedure, shortened: as §5
[15] = Selectivity index, ratio of IC50 for human A431 cells to MIC>99 for antimycobacterial activity against Mycobacterium avium CNCTC My 330/88 after 21 days; format: toxicity; details: read-out: Selectivity Index
[16] = Selectivity index, ratio of IC50 for human HepG2 cells to MIC>99 for antimycobacterial activity against Mycobacterium tuberculosis H37Rv CNCTC My 331/88 after 14 days; format: toxicity; details: read-out: Selectivity Index; procedure, shortened: as §5

| Structure (SMILES) | MIC99 (Mycobacterium kansasii [1]) [µM] | MIC99 [2] [µM] | IC50 (HepG2) [µM] | Activity (Candida tropicalis) | Activity (Staphylococcus aureus) | IC50 (A-431) [µM] | viability at 48 h, 30 µM [3] [%] | MIC99 [4] [µM] | inhibition [5] | Activity [6] | Activity (Candida albicans) | Activity (Enterococcus faecalis) | Activity (Pseudomonas aeruginosa) | Activity (Candida parapsilosis) | MIC99 (Mycobacterium kansasii [7]) [µM] | viability at 48 h, 30 µM [8] [%] | MIC99 (Mycobacterium kansasii [9]) [µM] | inhibition [10] | inhibition [11] | other results |
| --- | --- | --- | --- | --- | --- | --- | --- | --- | --- | --- | --- | --- | --- | --- | --- | --- | --- | --- | --- | --- |
| COc1ccc(CSc2nnc(-c3cc([N+](=O)[O-])cc(C(F)(F)F)c3)n2Cc2ccccc2)cc1 | 1 (≈ 0.501 µg/mL) | 0.5 (≈ 0.25 µg/mL) | > 30 | inactive | inactive | > 30 | 86 | 0.5 (≈ 0.25 µg/mL) | Active | inactive | inactive | inactive | inactive | inactive | 1 (≈ 0.501 µg/mL) | 74 | 0.5 (≈ 0.25 µg/mL) |  |  |  |
| O=[N+]([O-])c1cc(-c2nnc(SCc3ccccc3)n2Cc2ccccc2)cc([N+](=O)[O-])c1 | 0.03 (≈ 0.0134 µg/mL) | 0.03 (≈ 0.0134 µg/mL) | > 30 | inactive | inactive | > 30 | 106 | 0.03 (≈ 0.0134 µg/mL) | inactive | inactive | inactive | inactive | inactive | inactive | 0.03 (≈ 0.0134 µg/mL) | 111 | 0.03 (≈ 0.0134 µg/mL) | Active | Active |  |
| COc1ccc(Cn2c(SCc3cc([N+](=O)[O-])cc([N+](=O)[O-])c3)nnc2-c2ccccc2)cc1 |  | 1 (≈ 0.478 µg/mL) | > 30 | inactive | inactive | > 30 | 133 | 2 (≈ 0.955 µg/mL) | inactive | inactive | inactive | inactive | inactive | inactive |  | 127 |  | inactive | inactive |  |
| CCCCCCn1c(SCc2cc([N+](=O)[O-])cc([N+](=O)[O-])c2)nnc1-c1ccccc1 | 2 (≈ 0.883 µg/mL) | 1 (≈ 0.442 µg/mL) |  | inactive | inactive |  |  | 2 (≈ 0.883 µg/mL) | inactive | inactive | inactive | inactive | inactive | inactive | 2 (≈ 0.883 µg/mL) |  | 1 (≈ 0.442 µg/mL) | inactive | inactive |  |
| O=[N+]([O-])c1cc(-c2nnc(SCc3ccccc3)n2Cc2ccccc2)cc(C(F)(F)F)c1 | 0.03 (≈ 0.0141 µg/mL) | 0.03 (≈ 0.0141 µg/mL) | 21.5 | inactive | inactive | 10.1 | 18 | 0.06 (≈ 0.0282 µg/mL) | Active | inactive | inactive | inactive | inactive | inactive | 0.03 (≈ 0.0141 µg/mL) | 37 | 0.03 (≈ 0.0141 µg/mL) |  |  | selectivity ratio at 336 h [12]: > 100; selectivity ratio at 336 h [13]: > 100; selectivity ratio at 504 h [14]: > 100; selectivity ratio at 504 h [15]: > 100; selectivity ratio at 336 h [16]: > 100 |
| COc1ccc(CSc2nnc(-c3cc([N+](=O)[O-])cc([N+](=O)[O-])c3)n2Cc2ccccc2)cc1 | 0.03 (≈ 0.0143 µg/mL) | 0.03 (≈ 0.0143 µg/mL) | > 30 | inactive | inactive | > 30 | 104 | 0.03 (≈ 0.0143 µg/mL) | inactive | inactive | inactive | inactive | inactive | inactive | 0.03 (≈ 0.0143 µg/mL) | 92 | 0.03 (≈ 0.0143 µg/mL) | Active | Active |  |
